Laboratory results reported in ChEMBL document CHEMBL1681789, “New bichalcone analogs as NF-κB inhibitors and as cytotoxic agents inducing Fas/CD95-dependent apoptosis” (Bioorg Med Chem, 2011).
Calls of active or inactive are those of the source. The rule behind the calls is not given here.

Experiments:
[1] = system: HCT-8; test: Cytotoxicity against human HCT8 cells after 3 days; type: functional; settings: HCT-8, 72 h
Summary of the method: (§1)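 Seeded at 1500–7500 cells/well; compounds added from DMSO-diluted stock. After 3 days, attached cells were fixed with cold 50% TCA, stained with 0.4% sulforhodamine B and read at 562 nm. EC50 is the concentration reducing growth by 50%, averaged over at least three independent determinations. Cells were grown in RPMI-1640 with […], 0.25% bicarbonate and 10% FBS.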

[2] = system: KB; test: Cytotoxicity against human KB cells after 3 days; type: functional; settings: 72 h; summary of the method: as §1
[3] = system: DU-145; test: Cytotoxicity against human DU145 cells after 3 days; type: functional; settings: DU-145, 72 h; summary of the method: as §1
[4] = Inhibition of Nitric oxide synthase activity in mouse BV2 cells assessed as LPS-induced NO production after 24 hrs by Griess reaction; type: cell-based; settings: BV-2, 24 h
Summary of the method: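 Murine BV2 microglia were cultured in DMEM with 5% FBS and given 1–50 µM drug with 0.5 µg/mL LPS. Nitrite accumulated in the medium over 24 h was measured by Griess reagent. IC50 values are means ± SEM from 3–6 experiments on different days using different passages.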

[5] = system: BV-2; test: Inhibition of NADPH oxidase mediated-ROS production in mouse BV2 cells; type: cell-based
Summary of the method: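 Compounds were incubated with 50 µg microglial cell homogenate for 20 min at 37 °C in the dark. Superoxide production was started with 200 µM NADPH, and chemiluminescence was followed for 30 min; the AUC represents ROS production. DPI served as positive control.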

[6] = system: A549; test: Cytotoxicity against human A549 cells after 3 days; type: functional; settings: A549, 72 h; summary of the method: as §1
[7] = system: BV-2; test: Reduction in iNOS protein expression in LPS-stimulated mouse BV2 cells at 1 uM by Western blotting
[8] = system: BV-2; test: Inhibition of NF-kappaB nuclear translocation in LPS-stimulated mouse BV2 cells at 1 uM by Western blotting; type: cell-based
[9] = system: HT-29; test: Induction of apoptosis in human HT-29 cells assessed as DNA fragmentation at 30 uM using TUNEL staining by flow cytometry; type: functional, cell-based
Summary of the method: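 HT-29 cells in 6-well plates were treated with 30 µM for 24 and 48 h and harvested. They were labeled with TdT enzyme at 37 °C for 1 h, then FITC anti-digoxigenin conjugate at 37 °C for 30 min in the dark. TUNEL-positive cells were counted by flow cytometry, in triplicate.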

[10] = system: HT-29; test: Induction of apoptosis in human HT-29 cells assessed as increased expression of FADD protein by Western blotting; type: functional, cell-based
Summary of the method: (§2)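 Total or cytosolic extracts (30 µg protein) from treated HT-29 cells were run on SDS-PAGE and transferred to PVDF. Blots were probed for 12 h with monoclonal antibodies to the named protein, followed by an HRP secondary, and detected by ECL.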

[11] = system: HT-29; test: Induction of apoptosis in human HT-29 cells assessed as decreased expression of Bcl-2 protein by Western blotting; type: functional, cell-based; summary of the method: as §2
[12] = system: HT-29; test: Induction of apoptosis in human HT-29 cells assessed as increased expression of caspase 3 protein by Western blotting; type: functional, cell-based; summary of the method: as §2
[13] = system: HT-29; test: Cytotoxicity against human HT-29 cells assessed as nuclear shrinkage and chromatin condensation at 50 uM for 24 hrs using DAPI staining by fluorescence microscopy relative to untreated cells; type: functional, cell-based
Summary of the method: (§3)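 HT-29 cells, kept in RPMI-1640 with FBS and penicillin/streptomycin, were treated for 24 or 48 h. They were fixed in 4% paraformaldehyde for 30 min and stained with 1 µg/mL DAPI for 30 min in the dark. Nuclear morphology was examined by fluorescence microscopy at ×200.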

[14] = system: HT-29; test: Induction of apoptosis in human HT-29 cells assessed as increased expression of Apaf-1 protein by Western blotting; type: functional, cell-based; summary of the method: as §2
[15] = system: HT-29; test: Induction of apoptosis in human HT-29 cells assessed as increased expression of Fas/CD95 protein by Western blotting; type: functional, cell-based; summary of the method: as §2
[16] = system: HT-29; test: Induction of apoptosis in human HT-29 cells assessed as increased expression of AIF protein by Western blotting; type: functional, cell-based; summary of the method: as §2
[17] = system: HT-29; test: Induction of apoptosis in human HT-29 cells assessed as increased expression of Bax protein by Western blotting; type: functional, cell-based; summary of the method: as §2
[18] = system: HT-29; test: Induction of apoptosis in human HT-29 cells at 30 uM for 24 hrs pretreated with caspase 3 inhibitor […] for 1 hr by MTT assay; type: functional, cell-based
Summary of the method: (§4)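 HT-29 cells were pretreated for 1 h with caspase-3, -8 or -9 inhibitor (dissolved in DMSO, diluted in medium), then given 30 µM for 24 h. Viability was read by MTT at 570 nm, in triplicate.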

[19] = system: HT-29; test: Induction of apoptosis in human HT-29 cells assessed as decreased expression of pro-caspase-9 protein by Western blotting; type: functional, cell-based; summary of the method: as §2
[20] = system: HT-29; test: Cytotoxicity against human HT-29 cells assessed as nuclear shrinkage and chromatin condensation at 50 uM for 48 hrs using DAPI staining by fluorescence microscopy relative to untreated cells; type: functional, cell-based; summary of the method: as §3
[21] = system: HT-29; test: Induction of apoptosis in human HT-29 cells assessed as increased expression of Endo G protein by Western blotting; type: functional, cell-based; summary of the method: as §2
[22] = system: HT-29; test: Induction of apoptosis in human HT-29 cells at 30 uM for 24 hrs pretreated with caspase 9 inhibitor Z-LEHD-FMK for 1 hr by MTT assay; type: functional, cell-based; summary of the method: as §4
[23] = system: HT-29; test: Induction of apoptosis in human HT-29 cells assessed as caspase 8 activation at 30 uM for 24 hrs by MTT assay; type: functional, cell-based
[24] = system: HT-29; test: Induction of apoptosis in human HT-29 cells assessed as caspase 3 activation at 30 uM for 24 hrs by MTT assay; type: functional, cell-based
[25] = system: HT-29; test: Cytotoxicity against human HT-29 cells for 24 hrs by MTT assay; type: functional, cell-based
Summary of the method: (§5)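 HT-29 cells in 96-well plates were exposed to 0–50 µM for 24 h, or to 30 µM for 12–72 h. MTT was then added for 4 h at 37 °C in the dark, and formazan was dissolved in DMSO and read at 570 nm. Viability is expressed as % of untreated OD, run in triplicate, mean±SD.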

[26] = system: HT-29; test: Induction of apoptosis in human HT-29 cells at 30 uM for 24 hrs pretreated with caspase 8 inhibitor Z-IETD-FMK for 1 hr by MTT assay; type: functional, cell-based; summary of the method: as §4
[27] = system: HT-29; test: Cytotoxicity against human HT-29 cells assessed as nuclear shrinkage and chromatin condensation at 30 uM for 24 hrs using DAPI staining by fluorescence microscopy relative to untreated cells; type: functional, cell-based; summary of the method: as §3
[28] = system: HT-29; test: Induction of apoptosis in human HT-29 cells assessed as increased expression of t-Bid protein by Western blotting; type: functional, cell-based; summary of the method: as §2
[29] = system: HT-29; test: Cytotoxicity against human HT-29 cells at 30 uM by MTT assay; type: functional, cell-based; settings: TDE = time-dependent effect; summary of the method: as §5
[30] = system: HT-29; test: Cytotoxicity against human HT-29 cells assessed as nuclear shrinkage and chromatin condensation at 30 uM for 48 hrs using DAPI staining by fluorescence microscopy relative to untreated cells; type: functional, cell-based; summary of the method: as §3
[31] = system: HT-29; test: Induction of apoptosis in human HT-29 cells assessed as caspase 9 activation at 30 uM for 24 hrs by MTT assay; type: functional, cell-based
[32] = system: HT-29; test: Induction of apoptosis in human HT-29 cells assessed as increased expression of cytosolic cytochrome C protein by Western blotting; type: functional, cell-based; summary of the method: as §2
[33] = system: HT-29; test: Induction of apoptosis in human HT-29 cells assessed as decreased expression of pro-caspase-8 protein by Western blotting; type: functional, cell-based; summary of the method: as §2
[34] = system: HCT-8; test: Cytotoxicity against human HCT8 cells at 20 ug/ml after 3 days; type: functional, cell-based
[35] = system: DU-145; test: Cytotoxicity against human DU145 cells at 20 ug/ml after 3 days; type: functional, cell-based
[36] = system: A549; test: Cytotoxicity against human A549 cells at 20 ug/ml after 3 days; type: functional, cell-based
[37] = system: KB; test: Cytotoxicity against human KB cells at 20 ug/ml after 3 days; type: functional, cell-based

O=C(/C=C/c1cccs1)c1ccc(N2CCN(Cc3cc(C(=O)/C=C/c4cccs4)ccc3O)CC2)cc1
GI50 [1]: > 37000 nM | GI50 [2]: > 37000 nM | GI50 [3]: 29200 nM | IC50 [4]: 1900 nM | inhibition [5]: inactive | GI50 [6]: > 37000 nM

COc1cc(C(=O)/C=C/c2ccccn2)cc(CN2CCN(c3ccc(C(=O)/C=C/c4ccccn4)cc3)CC2)c1O
GI50 [1]: 700 nM | GI50 [2]: 3980 nM | GI50 [3]: 1300 nM | IC50 [4]: 1600 nM | inhibition [5]: inactive | GI50 [6]: 1000 nM

CC(=O)c1ccc(N2CCN(Cc3cc(C(=O)/C=C/c4cccn4C)ccc3O)CC2)cc1
GI50 [1]: > 45100 nM | GI50 [2]: 39100 nM | GI50 [3]: > 45100 nM | IC50 [4]: 1900 nM | inhibition [5]: inactive | GI50 [6]: 31200 nM

O=C(/C=C/c1cccnc1)c1ccc(N2CCN(Cc3cc(C(=O)/C=C/c4cccnc4)ccc3O)CC2)cc1
inhibition [7]: Active | GI50 [1]: 1400 nM | GI50 [2]: 1660 nM | GI50 [3]: 2190 nM | inhibition [8]: Active | IC50 [4]: 300 nM | inhibition [5]: inactive | GI50 [6]: 1470 nM

CC(=O)O[C@H]1C(=O)[C@@]2(C)[C@H]([C@H](OC(=O)c3ccccc3)[C@]3(O)C[C@H](OC(=O)[C@H](O)[C@@H](NC(=O)c4ccccc4)c4ccccc4)C(C)=C1C3(C)C)[C@]1(OC(C)=O)CO[C@@H]1C[C@@H]2O [PACLITAXEL]
GI50 [1]: > 100 nM | GI50 [2]: 5.16 nM | GI50 [3]: 5.23 nM | GI50 [6]: 7.6 nM

COc1cc(C(=O)/C=C/c2cccnc2)cc(CN2CCN(c3ccc(C(C)=O)cc3)CC2)c1O
Activity [9]: Active | Activity [10]: Active | Activity [11]: Active | Activity [12]: Active | Activity [13]: Active | Activity [14]: Active | GI50 [1]: 11200 nM | Activity [15]: Active | GI50 [2]: 13100 nM | Activity [16]: Active | Activity [17]: Active | Activity [18]: inactive | Activity [19]: Active | Activity [20]: Active | Activity [21]: Active | Activity [22]: inactive | Activity [23]: Active | GI50 [3]: 9980 nM | Activity [24]: Active | Activity [25]: Dose-dependent effect | Activity [26]: inactive | IC50 [4]: 3500 nM | inhibition [5]: inactive | Activity [27]: Active | Activity [28]: Active | Activity [29]: tde | GI50 [6]: 9770 nM | Activity [30]: Active | Activity [31]: Active | Activity [32]: Active | Activity [33]: Active

CC(=O)c1ccc(N2CCN(Cc3cc(C(=O)/C=C/c4ccc[nH]4)ccc3O)CC2)cc1
GI50 [1]: 24700 nM | GI50 [2]: 19000 nM | GI50 [3]: 17900 nM | IC50 [4]: 1700 nM | inhibition [5]: inactive | GI50 [6]: 20100 nM

COc1ccc(/C=C/C(=O)c2ccc(N3CCN(Cc4cc(C(=O)/C=C/c5ccc(OC)cc5)ccc4O)CC3)cc2)cc1
inhibition [7]: Active | Activity [34]: inactive | Activity [35]: inactive | inhibition [8]: Active | IC50 [4]: 500 nM | inhibition [5]: inactive | Activity [36]: inactive | Activity [37]: inactive

COc1cc(C(=O)/C=C/c2ccccc2)cc(CN2CCN(c3ccc(C(=O)/C=C/c4ccccc4)cc3)CC2)c1O
GI50 [1]: 25800 nM | GI50 [2]: > 35800 nM | GI50 [3]: > 35800 nM | IC50 [4]: 2100 nM | inhibition [5]: inactive | GI50 [6]: > 35800 nM

O=C(/C=C/c1ccc(Cl)cc1Cl)c1ccc(N2CCN(Cc3cc(C(=O)/C=C/c4ccc(Cl)cc4Cl)ccc3O)CC2)cc1
Activity [34]: inactive | Activity [35]: inactive | IC50 [4]: 25700 nM | inhibition [5]: inactive | Activity [36]: inactive | Activity [37]: inactive

O=C(/C=C/c1ccccn1)c1ccc(N2CCN(Cc3cc(C(=O)/C=C/c4ccccn4)ccc3O)CC2)cc1
GI50 [1]: 1260 nM | GI50 [2]: 1230 nM | GI50 [3]: 1250 nM | IC50 [4]: 1400 nM | inhibition [5]: inactive | GI50 [6]: 1080 nM
